# An excerpt weighted towards active compounds, which were near 1.3% of everything screened.
# Rpn11 block: inhibitors of human proteasome Rpn11. O00487. inhibition, % at 20 µM. AID 588493. human 26S proteasome, Ub4-pepOG fluorescence polarization; 20S core pre-blocked with epoxomicin. actives 0.59% (n = 360,000);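 active means inhibition at 20 µM, scaled to each plate's controls, above about 33%, limit read from the data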
# CSN deneddyl inh: blocks human CSN-mediated cullin deneddylation; Q92905; Purified CSN, SCF-Nedd8-OG deneddylation, fluorescence polarization; inhibition, % at 12.5 µM; actives 0.38% (n = 360,000); AID 651999;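 active means pattern-corrected inhibition above about 35%, with an unprinted fluorescence ratio check between 0.5 and 1.5, limit read from the data, passing the limit was not always enough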;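 further: 0% = enzyme with substrate and 100% = substrate without enzyme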
#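 Assay system: Purified human Csn5 enzyme expressed in HEK293T cells | Amount: Enzyme 0.24 nM | Measured by: Fluorescence polarization readout | Medium: Tris/NaCl/DTT buffer, pH 7.5 | Compound dosing: One concentration, 12.5 µM, 0.25% DMSO | Times: 90 min incubation of compound, enzyme and substrate at room temperature | Control set: no-enzyme wells high, enzyme-with-substrate wells low | Read-out: % inhibition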
# HNF4A DNA FP: change in binding of human HNF4 alpha to DNA; P41235; HNF4a-FITC DNA binding, fluorescence polarization, 1 h; activity change, % at 10 µM; actives 0.3% (n = 360,000); in the data active means activity change above about 30%, passing the limit was not always enough
# Target sequence (P41235 whole entry, looked up): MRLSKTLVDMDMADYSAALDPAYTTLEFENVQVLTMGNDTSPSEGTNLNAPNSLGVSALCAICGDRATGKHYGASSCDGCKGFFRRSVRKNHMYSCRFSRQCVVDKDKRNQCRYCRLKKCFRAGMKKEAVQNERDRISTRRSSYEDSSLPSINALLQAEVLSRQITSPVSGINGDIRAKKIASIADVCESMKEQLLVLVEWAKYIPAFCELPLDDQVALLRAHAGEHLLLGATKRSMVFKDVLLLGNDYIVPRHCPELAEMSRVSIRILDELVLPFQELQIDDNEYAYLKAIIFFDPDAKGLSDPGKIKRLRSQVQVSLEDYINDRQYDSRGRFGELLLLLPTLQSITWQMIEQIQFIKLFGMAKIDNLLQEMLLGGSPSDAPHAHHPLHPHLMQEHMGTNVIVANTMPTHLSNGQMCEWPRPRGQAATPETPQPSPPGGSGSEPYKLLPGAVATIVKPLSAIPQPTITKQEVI
# aDG glyco up: increases alpha dystroglycan glycosylation | Pro5-aDG cells, alpha-DG glycosylation AlphaScreen (IIH6); 0% Pro5, 100% B10-LARGE cell signal | actives 0.22% (n = 360,000) | AID 624168 | activation, % at 10 µM;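 active means activation of at least 8% versus controls, or a plate z-score of at least 8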;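 further: Pro5 are CHO cells carrying HIG-tagged alpha-DG that lacks glycosylation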
# TPT1 inh: blocks Candida albicans tRNA 2'-phosphotransferase. recombinant caTPT1, FP RNA substrate dephosphorylation. inhibition, % at 5 µM. actives 0.81% (n = 300,000);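 active means inhibition above the mean of all tested compounds plus 3 SD, set per screening campaign, cut at about 24% in these data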;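 further: plate controls were DMSO alone for no effect and ferristatin control at 100 nM for full effect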
# XiGFP reactiv: X-chromosome reactivation activator. XiGFP mouse fibroblasts, % GFP-positive cells imaging, 3 d; cells co-treated with 5-aza-dC sensitizer; scaled so ellipticine positive control = 100%. actives 0.055% (n = 360,000). AID 743238. activation, % at 7.58 µM;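 active means mean normalized replicate activation at least 10% and every replicate at or above 10%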;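 further: 0% = median of on-plate neutral control wells and 100% = ellipticine 6 µM median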
#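 Schedule: 3 d treatment, 15 min room-temperature fixation; system: 68-5-11 XiGFP fibroblast line; buffer or medium: DMEM plus 5-aza-dC sensitizer; control set: ellipticine 6 µM positive control; compound: one concentration, pinned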
# TPT1 inh confirm: TPT1 (C. albicans) inhibition, confirmation; shares compounds with TPT1 inh; recombinant caTPT1, fluorescence polarization, RNase T1 coupled; inhibition, % at 5 µM; actives 74% (n = 2,400); AID 2149;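 active means inhibition above the primary screen limit, the mean inhibition of all tested compounds plus 3 SD, cut at about 25% in these data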
# RNase T1 counter: blocks Aspergillus oryzae RNase T1, a TPT1 counter-screen | shares compounds with TPT1 inh | actives 83% (n = 2,400) | inhibition, % at 5 µM | AID 2153 | RNase T1 cleavage, fluorescence polarization, 1536-well;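 active means inhibition above the solvent-only control well mean plus 3 SD, limit set per screening run, cut at about 23% in these data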;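 further: plate controls were DMSO wells with enzyme for no effect and wells without RNase T1 for full effect; inhibitors block cleavage so intact labeled substrate keeps polarization high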
# Target sequence (P00651 whole entry, looked up): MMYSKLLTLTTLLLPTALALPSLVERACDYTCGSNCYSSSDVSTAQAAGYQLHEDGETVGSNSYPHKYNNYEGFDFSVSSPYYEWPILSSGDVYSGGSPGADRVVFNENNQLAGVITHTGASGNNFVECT
# Active calls of the source: *; · = no result given; ! = not confirmed by another sample.
SMILES,Rpn11 block,CSN deneddyl inh,HNF4A DNA FP,aDG glyco up,TPT1 inh,XiGFP reactiv,TPT1 inh confirm,RNase T1 counter
COc1cc(/C=C/c2nc3ccccc3c(=O)n2-c2ccccc2O)ccc1O,·,24.0,10.1,-0.4,25.6*,0.2,44.8*,49.5*
Cc1cccc(C(=O)Nc2ccc3c(c2)CC2(C(=O)N(C)C(=O)N(C)C2=O)C2CCCN32)c1 (stereo not given),17.2,8.6,15.9,-0.6,26.1*,·,35.5*,49.4*
COC(=O)[C@H]1[C@H](CO)[C@H]2Cn3c(ccc(C4=CCCCC4)c3=O)[C@@H]1N2Cc1ccccc1OC,·,·,·,·,·,0.1,·,·
Cc1cc(C)c(-n2c(O)c(/C=N/NC(=O)c3ccncc3)c(=O)[nH]c2=O)c(C)c1,27.3,5.5,7.4,0.0,24.1*,0.0,28.6*,39.5*
CCN(CC)c1ccc(N=Cc2c(O)n(-c3ccc(Cl)cc3)c(=O)[nH]c2=O)cc1,·,48.7,45.4,-0.3,27.0*,·,57.8*,71.9*
O=[N+]([O-])c1cc2c(cc1CNCCc1ccc3c(c1)OCO3)OCO2,7.0,-0.8,-3.5,0.0,32.0*,0.0,5.8,10.0
Cc1ccc(N2C(=O)NC(=O)/C(=C/C=C/c3ccco3)C2=O)cc1,39.2,31.2,7.4,0.0,27.6*,0.0,35.0*,52.4*
O=C1NC(=O)N(c2ccc(F)cc2)C(=O)/C1=C/c1ccsc1,4.4,9.5,1.3,0.0,15.9,0.1,·,·
CCN(CC)c1ccc(N=Cc2c(O)n(-c3ccc(OC)cc3)c(=O)[nH]c2=O)cc1,-80.0,-37.4,6.4,0.3,56.2*,·,-27.4,-17.5
Cc1ccc(-n2c(O)c(C=Nc3ccc(S(=O)(=O)N(C)C)cc3)c(=O)[nH]c2=O)cc1,3.7,9.4,-3.5,-0.2,26.1*,·,8.6,13.7
CNS(=O)(=O)c1ccc(N=Cc2c(O)n(-c3cccc(C)c3)c(=O)[nH]c2=O)cc1,2.8,17.1,1.8,0.0,25.7*,0.0,13.6,24.0*
CCCNC(=O)[C@H]1[C@H](CO)[C@H]2Cn3c(cccc3=O)[C@H]2N1CC,·,·,·,·,·,0.2,·,·
O=C1NC(=O)N(c2ccccc2)C(=O)/C1=C\c1ccc([N+](=O)[O-])o1,·,·,·,·,16.0,·,·,·
CCCCn1c(O)c(C(=O)/C=C/c2c[nH]c3ccccc23)c(=O)[nH]c1=O,·,-76.2,149.7,-0.2,120.5*,0.0,177.9*,161.1*
Cc1ccccc1-n1c(O)c(/C=N/c2nccs2)c(=O)[nH]c1=O,7.0,-1.6,2.8,0.5,28.2*!,0.0,17.8,26.4*
CNS(=O)(=O)c1ccc(N=Cc2c(O)n(-c3ccccc3)c(=O)[nH]c2=O)cc1,3.2,6.8,-0.3,0.9,28.0*,0.1,16.8,25.1*
Cc1ccc(N=Cc2c(O)n(-c3ccc(C)cc3)c(=O)[nH]c2=O)cc1,2.5,-3.2,0.5,0.0,1.8,0.0,·,·
O=c1c(C=Nc2cccnc2Cl)c(O)n(CCCCl)c(=O)n1C1CCCCC1,·,49.5*,27.7,-0.3,63.1*,0.0,85.7*,99.2*
CN1C(=O)C(=Cc2ccc(N3CCOCC3)o2)C(=O)N(C)C1=O,·,142.3,153.5,0.1,135.6*,-0.1,147.9*,144.9*
N#Cc1cccc(-c2ccc([C@@H]3[C@H]4CN(C(=O)Cc5cccnc5)CCCCN4[C@H]3CO)cc2)c1,·,·,·,·,·,0.2,·,·
CCC(C)N1C(=O)/C(=C/c2ccc3c(c2)CCN3CCCCl)C(=O)NC1=S (stereo not given),·,21.7,-9.9,0.0,40.6*,0.1,56.4*,71.9*
CC(=O)N1C[C@@H]2N[C@H](C1)C2c1ccc(Br)cc1 (stereo not given in full),·,·,·,·,·,0.2,·,·
O=c1c2ccccc2nc(/C=C/c2ccccc2)n1-c1ccccc1O,-0.5,-2.6,3.8,0.0,-2.3,0.2,·,·
CN(C)C(=O)[C@@H]1[C@@H](CO)[C@@H]2Cn3c(cccc3=O)[C@H]1N2CC1CC1,·,·,·,·,·,0.0,·,·
C=CCn1c(O)c(C=NCCN(C)C)c(=O)[nH]c1=O,16.1,9.2,14.3,-0.6,30.1*,·,35.0*,45.4*
SMILES,Rpn11 block,CSN deneddyl inh,HNF4A DNA FP,aDG glyco up,TPT1 inh,XiGFP reactiv,TPT1 inh confirm,RNase T1 counter
CC(C)(C)c1cc(C=C(C#N)C#N)cc(C(C)(C)C)c1O,38.8,9.0,12.0,0.8,60.8*,-0.1,82.3*,89.6*
O=C(C1CC1)N1C[C@@H]2N[C@H](C1)[C@@H]2c1ccc(-c2ccncc2)cc1,·,·,·,·,·,0.4,·,·
N#CC(C#N)=Cc1ccc(-c2ccccc2)o1,·,·,·,·,36.7*,·,36.1*,64.2*
O=c1[nH]c(=O)n(CCC2=CCCCC2)c(O)c1C=NCCN1CCNCC1,·,17.7,27.2,0.1,27.1*,·,43.7*,54.7*
Cc1cccc(-n2c(/C=C/c3ccc([N+](=O)[O-])o3)nc3ccccc3c2=O)c1,·,116.9,150.5,-0.5,40.4*,0.3,56.0*,52.2*
COC(=O)[C@H]1[C@H](CO)[C@H]2Cn3c(ccc(-c4ccccc4OC)c3=O)[C@@H]1N2Cc1ccccc1,·,·,·,·,·,0.2,·,·
CN1[C@@H]2CN(S(C)(=O)=O)C[C@H]1C2c1ccccc1 (stereo not given in full),·,·,·,·,·,0.2,·,·
CCn1c(O)c(/C=N/NC(=O)c2ccccc2)c(=O)n(CC)c1=S,24.7,12.2,2.2,-0.2,93.6*,0.0,26.5*,34.0*
COC(=O)[C@@H]1[C@@H](CO)[C@@H]2Cn3c(ccc(C4=CCCC4)c3=O)[C@H]1N2CC1CCCC1,·,·,·,·,·,0.1,·,·
O=c1[nH]c(=O)n(Cc2ccco2)c(O)c1C=NCCN1CCOCC1,14.8,13.3,8.9,0.0,24.8*,·,30.1*,41.9*
COC(=O)[C@@H]1[C@@H](CO)[C@@H]2Cn3c(ccc(-c4cccc(F)c4)c3=O)[C@H]1N2Cc1ccccc1,·,·,·,·,·,0.2,·,·
CCCCn1c(=O)c(C=Nc2cc([N+](=O)[O-])ccc2OC)c(O)n(CCCCl)c1=O,13.8,4.9,7.7,-0.1,73.6*,0.1,53.4*,66.7*
O=c1[nH]c(=O)n(CCc2ccccc2)c(O)c1C=NCCCn1ccnc1,4.4,3.5,0.1,0.2,4.3,·,·,·
O=c1[nH]c(=S)n(C2CC2)c(O)c1/C=N/Nc1ccccc1,-1.0,-4.0,0.9,-0.1,0.4,0.1,·,·
